Screening results (PubChem)
KCNK3 inh = human KCNK3 channel inhibition, primary screen | CHO-KCNK3 thallium flux, FluxOR fluorescence; active compounds read low | B-score at 10 µM | 340,000 tested, 0.84% active | AID 602410;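 active means B-score under library mean minus 4 SD, starting fluorescence ratio at most library mean plus 5 SD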;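 further: more negative B-score means stronger inhibition of thallium flux through KCNK3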
Kir21 inh = inhibitors of mouse Kir2.1 inward-rectifier potassium channel. P35561. HEK293-Kir2.1, FluxOR thallium flux fluorescence; active compounds read low. B-score at 10 µM. 310,000 tested, 0.85% active. AID 1672;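 active means fluorescence ratio B-score at or below minus 3 SD of library scores, with starting-brightness B-score within 2 SD, cut at about -4.2 in these data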;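 further: channel flux triggered by added potassium and thallium sulfate stimulus; B-score of peak minus minimum fluorescence over baseline after thallium stimulus; more negative B-score means stronger Kir2.1 block with less thallium influx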
Target sequence (P35561 whole entry, looked up): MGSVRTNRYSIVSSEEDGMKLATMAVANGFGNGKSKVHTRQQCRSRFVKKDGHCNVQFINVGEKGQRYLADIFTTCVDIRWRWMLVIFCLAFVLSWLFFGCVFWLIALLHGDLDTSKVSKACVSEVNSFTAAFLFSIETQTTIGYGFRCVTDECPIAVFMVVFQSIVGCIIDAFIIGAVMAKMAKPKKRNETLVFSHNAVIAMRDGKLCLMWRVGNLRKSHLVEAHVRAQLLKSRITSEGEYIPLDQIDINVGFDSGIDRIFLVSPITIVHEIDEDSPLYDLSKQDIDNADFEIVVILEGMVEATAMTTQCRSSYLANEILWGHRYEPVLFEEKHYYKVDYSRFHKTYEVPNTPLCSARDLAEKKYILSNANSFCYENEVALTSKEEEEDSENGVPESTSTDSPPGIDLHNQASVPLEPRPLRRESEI
KCNQ1 block = inhibitors of human KCNQ1 potassium channel; P51787; CHO-K1 KCNQ1, FluxOR thallium flux fluorescence; active compounds read high; B-score at 10 µM; 310,000 tested, 1.3% active; AID 2642;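 active means compounds whose thallium flux B-score, printed positive for inhibition, exceeds three library SD while starting fluorescence stays within three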;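 further: channel opened by potassium depolarization with thallium stimulus after 20 min compound exposure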
hERG protect = compounds protecting human hERG from proarrhythmic drug block | Q12809 | CHO-hERG, FluxOR thallium flux, dofetilide IC70 present | activation (rescue from dofetilide block), less the hit threshold, % at 10 µM | 310,000 tested, 0.51% active | AID 1511;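 active means activation above the mean of controls blocked by dofetilide plus 5 SD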;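 further: thallium influx through hERG after potassium depolarization seen as dye fluorescence rise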
KCNK9 block = inhibitors of human KCNK9 two-pore domain potassium channel. HEK293 KCNK9, FluxOR thallium flux fluorescence; active compounds read low. B-score at 10 µM. 310,000 tested, 1.2% active. AID 488922;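 active means ratio B-score over 3 SD below the library mean, with starting fluorescence within 5 SD of its mean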;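 further: negative B-score means less thallium flux so channel inhibition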
KCNQ1 pot = potentiates or activates the human KCNQ1 potassium channel; P51787; CHO-K1 KCNQ1, thallium flux FluxOR fluorescence; active compounds read high; B-score at 10 µM; 310,000 tested, 0.35% active; AID 2648;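 active means fluorescence ratio B-score, a plate-corrected score, at least three library SD, with initial intensity B-score within 5 SD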
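assay system = KCNQ1-transfected CHO-K1 cells | medium = assay buffer with matched DMSO | probe or stimulus = depolarizing K+/Tl+ stimulus, K2SO4 and Tl2SO4 each 12.5 mM in 5x stock | dosing = single dose | incubation = dye 90 min, compound 20 min, room temperature | detection = kinetic FluxOR fluorescence, 10 s baseline plus 110 s post-stimulus | evaluation = ratio B score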
KCNK9 block conf = confirmation of human KCNK9 potassium channel inhibitors; shares compounds with KCNK9 block; inhibition, % at 10 µM; AID 492992; HEK293 KCNK9 cells, FluxOR thallium flux fluorescence; 4,900 tested, 43% active;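 active means thallium signal inhibited by more than 5 SD of the compound-free buffer control wells, on both duplicate plates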;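 further: 0% = assay buffer control wells without compound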
Kir21 sel = selectivity of KCNK9 modulators against mouse Kir2.1; shares compounds with KCNK9 block; Kir2.1 cells, FluxOR thallium flux fluorescence; inhibition, % at 10 µM; 4,900 tested, 4% active;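 active means thallium signal drop more than 5 SD beyond the mean of the no-compound control wells, seen in both duplicate plates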;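 further: signal is fluorescence rise after thallium addition divided by baseline fluorescence; plate controls were assay buffer only for no effect and full block by chlorpromazine control for full effect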
KCNK9 uninduced = second counter-screen for KCNK9 modulators: effect in non-induced cells; shares compounds with KCNK9 block; non-induced KCNK9-HEK293, FluxOR thallium flux; inhibition, % at 10 µM; 4,900 tested, 40% active; AID 492997;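 active means thallium signal drop beyond 5 SD of the untreated control mean, on both duplicate plates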;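 further: plate controls were buffer only IC0 wells for no effect and SID17386958 at its maximal inhibitory level for full effect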
An asterisk follows results filed as active; i = inactive; nt = no result given. In the library only some 3.7% were active in any assay of this set; here they are far more common.

SMILES	KCNK3 inh	Kir21 inh	KCNQ1 block	hERG protect	KCNK9 block	KCNQ1 pot	KCNK9 block conf	Kir21 sel	KCNK9 uninduced
Cn1c(=O)c2c(SCc3ccccn3)nc(CC(C)(C)C)nc2n(C)c1=O	i	0.46	i	-18.7	i	i	i	i	i
CCN(CC)CCOc1ccc(/C(=C(\Cl)c2ccccc2)c2ccccc2)cc1	i	-0.84	11*	-33.7	i	i	i	i	i
O=C(N/N=C/c1c[nH]c2ccccc12)c1sc2ccccc2c1Cl	i	-0.03	i	-8.8	i	i	nt	nt	nt
COc1ccccc1N(C(=O)NCc1ccccc1)C1=NCC(C)S1 (stereo unspecified)	i	-0.45	i	-4.2	i	i	i	i	i
COc1ccc(C(=O)N2CCOC2CNC(=O)C(=O)NCCc2ccc(OC)c(OC)c2)cc1 (stereo unspecified)	i	-1.38	i	-5.8	i	i	nt	nt	nt
Cc1nc(N2CCN(c3ccccn3)CC2)c2c(C)c(C(=O)Nc3ccc(F)cc3Cl)sc2n1	i	-0.81	i	-22.1	i	i	nt	nt	nt
CC(O/N=C/c1ccc(OC(F)F)cc1)C(=O)Nc1cccc(S(=O)(=O)N2CCOCC2)c1 (stereo unspecified)	i	-1.84	i	-4.5	i	i	nt	nt	nt
NC(=O)c1ccccc1OCc1nc2ccccc2s1	i	1.67	i	-14.2	i	i	i	i	i
CCN1CC=C2C(C#N)=C(N)C(C#N)(C#N)[C@H](c3cccc(OC)c3OC)[C@H]2C1	i	-3.83	i	-16.2	i	i	nt	nt	nt
CC(NCC(=O)NC(=O)NC1CCCC1)c1ccc(Cl)cc1Cl (stereo unspecified)	i	-1.68	i	-12.9	i	i	i	i	i
O=C(OCC(=O)N1CCc2ccccc21)[C@@H]1CC(O)CN1S(=O)(=O)c1ccc(Cl)cc1 (stereo partly specified)	i	nt	nt	nt	nt	nt	nt	nt	nt
CCOc1ccc(-c2c(=O)n(OCc3nc4ccccc4[nH]3)c3ccccc3[n+]2[O-])cc1	i	-0.38	i	-16.4	i	i	nt	nt	nt
COc1cccc2cc(C(=O)C3=C(O)C(=O)N(CCN4CCOCC4)C3c3ccc(C(C)(C)C)cc3)oc12 (stereo unspecified)	i	0.04	i	-4.0	i	i	nt	nt	nt
Nc1nnc(SCc2ccc([N+](=O)[O-])cc2)s1	i	-2.35	i	-9.9	i	i	nt	nt	nt
O=C1ON=C(c2ccccc2)/C1=C/c1ccc(O)cc1	i	-6.82*	i	3.8	i	i	i	i	i
O=C(CC1NCCc2ccccc21)Nc1ccc(Cl)cc1 (stereo unspecified)	i	-1.22	i	-7.3	i	i	nt	nt	nt
C=CCn1c(SCC2CCCCO2)nc2sc(CC)cc2c1=O (stereo unspecified)	i	0.28	i	-10.5	i	i	i	i	33.5%*
C/C(=N\N1CCN(Cc2ccccc2Cl)CC1)c1ccc([N+](=O)[O-])cc1	i	-0.1	i	-6.6	i	i	nt	nt	nt
Cc1ccc(S(=O)(=O)CCC(=O)Nc2sccc2C(N)=O)cc1	i	nt	nt	nt	nt	nt	nt	nt	nt
Cc1ccc(NC(=O)N[C@H](C(=O)O)C(C)C)c(C)c1	i	-1.24	i	-11.5	i	i	nt	nt	nt
CC(C)(C)OC(=O)NCCCCCc1nnc(SCc2ccc(F)cc2)o1	i	-2.38	i	-9.3	i	i	nt	nt	nt
Cc1cc(C)n(-c2nc3ccccc3nc2N2CCN(C(=O)c3ccccc3)CC2)n1	i	-1.48	i	-7.7	i	i	i	i	i
COc1ccc(F)cc1C(=O)C1CCCN(C(=O)c2cccc(N(C)C)c2)C1 (stereo unspecified)	i	0.06	i	-16.6	i	i	i	i	i
CCC(C)NC(=O)c1ccccc1NC(=O)c1ccc(CSc2ccc(C)cc2)cc1 (stereo unspecified)	i	-0.8	i	-12.9	i	i	i	i	i
CC1/C(=C\c2ccc(Cl)cc2)C(=O)C2CC1C2(C)C (stereo unspecified)	i	2.48	i	-4.5	i	i	i	i	i
SMILES	KCNK3 inh	Kir21 inh	KCNQ1 block	hERG protect	KCNK9 block	KCNQ1 pot	KCNK9 block conf	Kir21 sel	KCNK9 uninduced
c1ccc2c(c1)ncn2-c1ncnc2sc3c(c12)CCCC3	i	-0.94	i	-2.7	i	i	nt	nt	nt
Cc1cc[n+](-c2[nH]c(=O)sc2/C=N/NC([S-])=Nc2ccccc2)cc1C	i	0	i	-10.0	i	i	nt	nt	nt
CC1(c2ccc(Cl)cc2)NC(=O)N(CN2CCOCC2)C1=O (stereo unspecified)	i	1.81	i	-2.2	i	i	nt	nt	nt
Cc1cccc(CN2C(=O)/C(=C\c3ccc(C(=O)NCCCN4CCN(C)CC4)cc3)Oc3ccccc32)c1	i	0.22	i	-31.5	i	i	nt	nt	nt
CC(=O)N1CCc2cc(Br)cc(S(=O)(=O)NCC3CCCO3)c21 (stereo unspecified)	i	2.23	i	-9.2	i	i	nt	nt	nt
Cc1cccc(/C(N)=N/OC(=O)CCCN2C(=O)c3ccccc3C2=O)c1	i	-1.16	i	-2.6	i	i	i	i	i
COc1cccc(SCc2noc(C(=O)NCCC(C)C)c2C(=O)NCCC(C)C)c1	i	-0.67	i	-13.4	i	i	i	i	i
Cc1ccc(NC(=O)COC(=O)C2CCC(=O)N2)c([N+](=O)[O-])c1 (stereo unspecified)	i	1.57	i	-10.8	i	i	nt	nt	nt
Cc1cnc(NC(=O)c2cncc(Br)c2)s1	i	-1.08	i	-6.3	i	i	nt	nt	nt
Cc1ccc(NC(=O)CCn2c(=S)oc3ccccc32)cc1F	i	1.24	i	0.2	i	i	nt	nt	nt
Cn1c(=O)[nH]c(=O)c2c1[nH]c(=S)n2CCCc1ccccc1	i	-0.07	i	-1.6	i	i	i	i	28.5%*
